Laboratory results as given in ChEMBL document CHEMBL1123688, “Synthesis of 7,12-dihydropyrido[3,4-b:5,4-b']diindoles. A novel class of rigid, planar benzodiazepine receptor ligands” (J Med Chem, 1987).
pIC50: −log10 of the molar value. Calls of active or inactive are those of the source. The rule behind the calls is not given here.

Assays:
Mus musculus [1] = assay: Convulsant effect in mice treated with subconvulsant (pentylenetetrazole) PTZ (40 mg/kg), ineffective at 30 mg/kg; assay type: functional, organism-based; set-up: dose 30 mg/kg
[2] = biological target: GABA-A receptor; anion channel; assay: Inhibition of [3H]-diazepam binding to GABA-A benzodiazepine receptor of rat cerebral cortical membranes; assay type: cell membranes, Membrane
Mus musculus [3] = assay: Antagonism of Diazepam (2.5 mg/kg) anticonvulsant effect in mice treated with (pentylenetetrazole) PTZ (80 mg/kg); assay type: functional
Procedure, shortened: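 Adult male NIH-colony mice (20-25 g), groups of 10, got graded ip doses of test agent or vehicle (0.1 mL). Diazepam 2.5 mg/kg ip followed 15 min later, then PTZ 80 mg/kg 15 min after that. Score: tonic-clonic convulsions. ED50 = dose that blocks diazepam's anticonvulsant effect in 50% of mice.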

Mus musculus [4] = assay: Convulsant effect in mice treated with subconvulsant (pentylenetetrazole) PTZ (40 mg/kg); assay type: functional
Mus musculus [5] = assay: Protection of mice against maximal electroshock (MES)-induced convulsions after administration of 38 mg/kg; assay type: functional
Mus musculus [6] = species on record: Mus musculus; assay: In vitro ability to induce convulsions in mice

SMILES | pIC50 [2] | ED50 (Mus musculus [3]) [mg/kg] | other results
Clc1ccc2c(c1)[nH]c1c2ncc2[nH]c3ccccc3c21 | 8.00 | 2.5 | ED50 (Mus musculus [1]): inactive
COc1ccc2c(c1)[nH]c1c2ncc2[nH]c3ccccc3c21 | 8.10 | 3.9 | ED50 (Mus musculus [4]): 7 mg/kg
Clc1cccc2[nH]c3c4c5ccccc5nc-4c[nH]c3c12 | 6.15 | – | –
Fc1cccc2c1[nH]c1c3c4ccccc4nc-3c[nH]c12 | 7.92 | – | –
c1ccc2c(c1)[nH]c1c2ncc2[nH]c3ccccc3c21 | 8.40 | 21.3 | ED50 (Mus musculus [4]): 15.1 mg/kg
Fc1ccc2c(c1)[nH]c1c3c4ccccc4nc-3c[nH]c12 | 8.15 | – | –
Clc1cccc2c1[nH]c1c3c4ccccc4nc-3c[nH]c12 | 7.10 | – | –
COc1ccc2[nH]c3c4c5ccccc5nc-4c[nH]c3c2c1 | 6.05 | – | –
Fc1ccc2[nH]c3c4c5ccccc5nc-4c[nH]c3c2c1 | 7.80 | 24 | ED50 (Mus musculus [1]): inactive
Clc1ccc2[nH]c3c4c5ccccc5nc-4c[nH]c3c2c1 | 5.67 | – | –
CN1C(=O)CN=C(c2ccccc2)c2cc(Cl)ccc21 [DIAZEPAM] | – | – | Survivors (Mus musculus [5]): 100%; ED50 (Mus musculus [6]): 3.4 mg/kg
